Drawing on ChEMBL document CHEMBL3797163, “Tryptic Stability of Synthetic Bactenecin Derivatives Is Determined by the Side Chain Length of Cationic Residues and the Peptide Conformation” (J Med Chem, 2016), this text covers MIC and Stability for 13 molecules.

The structures appear in SMILES notation. Values after ≈ are worked out from the molar mass of the structure shown. Square brackets hold non-standard residues; d marks the D form. Peptide text beside a SMILES is read from it. hArg = N=C(N)NCCCC[C@H](N)C(=O)O; Orn = NCCC[C@H](N)C(=O)O; Dab = NCC[C@H](N)C(=O)O

One data set concerns Staphylococcus aureus. The data set is described as follows: Antimicrobial activity against Staphylococcus aureus C622 incubated overnight by microdilution method. It counts as functional. The essentials:
(§1)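 Broth microdilution in Mueller-Hinton broth. Peptides were serially diluted 2-fold in water at twice the final concentration, then mixed 1:1 with bacteria in 2× MHB to a final 2˗7 × 10^5 CFU/mL. Plates were incubated overnight at 37 °C. MIC was taken as the lowest concentration showing no growth.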
Background: In broth dilution the organism is exposed to a series of concentrations in liquid medium.

Data set [1] can be described thus: Stability of compound assessed as bovine trypsin mediated degradation at 2 to 5 mM after 2 hrs by HPLC/MS analysis. In kind it is ADME, Bos taurus. The note with it: cattle, isolated protein, 5000 µM. The essentials: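 Bovine pancreatic trypsin (salt-free) was freshly dissolved at 1 mg per 50 mL in 0.1 M NH4HCO3, pH 8.2, and added to peptide, which was diluted from 2˗5 mM stocks to a final 60 µM. Reactions were shaken at 37 °C and sampled at 2 h and 24 h. Aliquots were quenched with acetic acid/TFA and analysed by RP-HPLC (C18, 220 nm) and direct-injection ESI-MS. No-enzyme samples served as controls.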

The test system of another data set is Escherichia coli. The experiment in a line: Antimicrobial activity against Escherichia coli O157:H7 incubated overnight by microdilution method. It counts as functional. In a few lines:
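Broth microdilution in Mueller-Hinton broth. Peptides were serially diluted twofold in water at 2× final concentration and mixed 1:1 with bacteria in 2× MHB, giving a final inoculum of 2-7 × 10^5 CFU/mL. Plates were incubated overnight at 37 °C. MIC was read as the lowest concentration with no visible growth.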

The test system of the next data set is Bacillus subtilis. The data set is described as follows: Antimicrobial activity against Bacillus subtilis C626 incubated overnight by microdilution method. In kind it is functional. The essentials:
as §1

The subject of another data set is Acinetobacter baumannii. The experiment in a line: Antimicrobial activity against Acinetobacter baumannii ATCC 17978 incubated overnight by microdilution method. In kind it is functional. In a few lines:
as §1

The MIC is the least concentration at which growth counts as inhibited.

As to `CC[C@H](C)[C@H](NC(=O)[C@H](Cc1c[nH]c2ccccc12)NC(=O)[C@H](CCCN)NC(=O)[C@H](Cc1c[nH]c2ccccc12)NC(=O)[C@H](Cc1c[nH]c2ccccc12)NC(=O)[C@H](CCCN)NC(=O)[C@@H](N)CCCN)C(=O)N[C@@H](CCCN)C(=O)N[C@@H](Cc1c[nH]c2ccccc12)C(N)=O` (H-[Orn][Orn]WW[Orn]WI[Orn]W-NH2), the MIC is 5 µM (≈ 6.66 µg/mL) against Staphylococcus aureus, 1.25 µM (≈ 1.66 µg/mL) with Escherichia coli, 10 µM (≈ 13.3 µg/mL) in the data set with Bacillus subtilis and 10 µM (≈ 13.3 µg/mL) in the data set on Acinetobacter baumannii. In addition, the Stability result in data set [1] is recorded as “Unstable”.

`CC[C@H](C)[C@H](NC(=O)[C@H](Cc1c[nH]c2ccccc12)NC(=O)[C@H](CCCNC(=N)N)NC(=O)[C@H](Cc1c[nH]c2ccccc12)NC(=O)[C@H](Cc1c[nH]c2ccccc12)NC(=O)[C@H](CCCCN)NC(=O)[C@@H](N)CCCNC(=N)N)C(=O)N[C@@H](CCCCN)C(=O)N[C@@H](Cc1c[nH]c2ccccc12)C(N)=O` (H-RKWWRWIKW-NH2): the MIC was determined as 2.5 µM (≈ 3.61 µg/mL) against Staphylococcus aureus, 1.25 µM (≈ 1.8 µg/mL) in the data set with Escherichia coli, 20 µM (≈ 28.9 µg/mL) against Bacillus subtilis and 5 µM (≈ 7.22 µg/mL) against Acinetobacter baumannii. Also, in data set [1], the Stability entry is on record as “Unstable”.

As for `CC[C@H](C)[C@H](NC(=O)[C@H](Cc1c[nH]c2ccccc12)NC(=O)[C@H](CCCN)NC(=O)[C@H](Cc1c[nH]c2ccccc12)NC(=O)[C@H](Cc1c[nH]c2ccccc12)NC(=O)[C@H](CCCCNC(=N)N)NC(=O)[C@@H](N)CCCN)C(=O)N[C@@H](CCCCNC(=N)N)C(=O)N[C@@H](Cc1c[nH]c2ccccc12)C(N)=O` (H-[Orn][hArg]WW[Orn]WI[hArg]W-NH2), the MIC against Staphylococcus aureus turned out to be 5 µM (≈ 7.22 µg/mL); against Escherichia coli, 1.25 µM (≈ 1.8 µg/mL); in the data set on Bacillus subtilis, 20 µM (≈ 28.9 µg/mL); against Acinetobacter baumannii, 5 µM (≈ 7.22 µg/mL). Moreover, the Stability result in data set [1] was “Unstable”.

Take `CC[C@H](C)[C@H](NC(=O)[C@H](Cc1c[nH]c2ccccc12)NC(=O)[C@H](CCN)NC(=O)[C@H](Cc1c[nH]c2ccccc12)NC(=O)[C@H](Cc1c[nH]c2ccccc12)NC(=O)[C@H](CCCCNC(=N)N)NC(=O)[C@@H](N)CCN)C(=O)N[C@@H](CCCCNC(=N)N)C(=O)N[C@@H](Cc1c[nH]c2ccccc12)C(N)=O` (H-[Dab][hArg]WW[Dab]WI[hArg]W-NH2): the MIC came to 5 µM (≈ 7.08 µg/mL) with Staphylococcus aureus, 1.25 µM (≈ 1.77 µg/mL) against Escherichia coli, 20 µM (≈ 28.3 µg/mL) with Bacillus subtilis and 5 µM (≈ 7.08 µg/mL) in the data set with Acinetobacter baumannii. For the same molecule, the Stability result in data set [1] is “Unstable”.

For `CC[C@H](C)[C@H](NC(=O)[C@H](Cc1c[nH]c2ccccc12)NC(=O)[C@H](CCCCN)NC(=O)[C@H](Cc1c[nH]c2ccccc12)NC(=O)[C@H](Cc1c[nH]c2ccccc12)NC(=O)[C@H](CCCNC(=N)N)NC(=O)[C@@H](N)CCCCN)C(=O)N[C@@H](CCCNC(=N)N)C(=O)N[C@@H](Cc1c[nH]c2ccccc12)C(N)=O`, the MIC in the data set with Staphylococcus aureus is 5 µM (≈ 7.22 µg/mL); against Escherichia coli, 1.25 µM (≈ 1.8 µg/mL); against Bacillus subtilis it was 20 µM (≈ 28.9 µg/mL); against Acinetobacter baumannii it was 5 µM (≈ 7.22 µg/mL). Besides, the Stability result in data set [1] is recorded as “Unstable”.

For the molecule `N=C(N)NCCCC[C@H](NC(=O)[C@@H](CCCCNC(=N)N)NC(=O)[C@H](Cc1c[nH]c2ccccc12)NC(=O)[C@H](Cc1c[nH]c2ccccc12)NC(=O)[C@H](CCCCNC(=N)N)NC(=O)[C@H](Cc1c[nH]c2ccccc12)NC(=O)[C@@H](Cc1c[nH]c2ccccc12)NC(=O)[C@@H](CCCCNC(=N)N)NC(=O)[C@@H](N)CCCCNC(=N)N)C(N)=O`, the MIC against Staphylococcus aureus was determined as 2.5 µM (≈ 4.03 µg/mL); against Escherichia coli it was 2.5 µM (≈ 4.03 µg/mL); in the data set with Bacillus subtilis it was 10 µM (≈ 16.1 µg/mL); in the data set on Acinetobacter baumannii, 20 µM (≈ 32.3 µg/mL). Moreover, the Stability result in data set [1] was “Unstable”.

As to `N=C(N)NCCC[C@H](NC(=O)[C@H](CCCNC(=N)N)NC(=O)[C@H](Cc1c[nH]c2ccccc12)NC(=O)[C@H](Cc1c[nH]c2ccccc12)NC(=O)[C@H](CCCCN)NC(=O)[C@H](Cc1c[nH]c2ccccc12)NC(=O)[C@H](Cc1c[nH]c2ccccc12)NC(=O)[C@H](CCCNC(=N)N)NC(=O)[C@@H](N)CCCCN)C(N)=O`, the MIC is 5 µM (≈ 7.43 µg/mL) against Staphylococcus aureus, 2.5 µM (≈ 3.72 µg/mL) in the data set on Escherichia coli, 40 µM (≈ 59.5 µg/mL) in the data set with Bacillus subtilis and 40 µM (≈ 59.5 µg/mL) against Acinetobacter baumannii. For the same molecule, the Stability entry in data set [1] is “Unstable”.

With `N=C(N)NCCCC[C@H](NC(=O)[C@H](CCCCNC(=N)N)NC(=O)[C@H](Cc1c[nH]c2ccccc12)NC(=O)[C@@H](Cc1c[nH]c2ccccc12)NC(=O)[C@@H](CCCN)NC(=O)[C@@H](Cc1c[nH]c2ccccc12)NC(=O)[C@H](Cc1c[nH]c2ccccc12)NC(=O)[C@H](CCCCNC(=N)N)NC(=O)[C@H](N)CCCN)C(N)=O`, the MIC against Staphylococcus aureus came to 5 µM (≈ 7.5 µg/mL); against Escherichia coli, 2.5 µM (≈ 3.75 µg/mL); in the data set on Bacillus subtilis it was 40 µM (≈ 60 µg/mL); against Acinetobacter baumannii it was 40 µM (≈ 60 µg/mL). The Stability result in data set [1] is reported as “Unstable”.

With `CN[C@@H](CC(C)C)C(=O)N[C@H]1C(=O)N[C@@H](CC(N)=O)C(=O)N[C@H]2C(=O)N[C@H]3C(=O)N[C@H](C(=O)N[C@@H](C(=O)O)c4cc(O)cc(O)c4-c4cc3ccc4O)[C@H](O)c3ccc(c(Cl)c3)Oc3cc2cc(c3O[C@H]2O[C@@H](CO)[C@H](O)[C@@H](O)[C@@H]2O[C@@H]2C[C@@](C)(N)[C@@H](O)[C@@H](C)O2)Oc2ccc(cc2Cl)[C@H]1O`, the MIC with Staphylococcus aureus was 1 µM (≈ 1.45 µg/mL); against Escherichia coli, greater than 32 µM; in the data set on Bacillus subtilis, 1 µM (≈ 1.45 µg/mL); against Acinetobacter baumannii, greater than 32 µM.

As to `CC[C@@H](C)[C@@H](NC(=O)[C@@H](Cc1c[nH]c2ccccc12)NC(=O)[C@@H](CCCCN)NC(=O)[C@@H](Cc1c[nH]c2ccccc12)NC(=O)[C@@H](Cc1c[nH]c2ccccc12)NC(=O)[C@@H](CCCNC(=N)N)NC(=O)[C@H](N)CCCCN)C(=O)N[C@H](CCCNC(=N)N)C(=O)N[C@H](Cc1c[nH]c2ccccc12)C(N)=O`, in data set [1], the Stability result is on record as “Stable”.

With `CC[C@H](C)[C@H](NC(=O)[C@H](Cc1c[nH]c2ccccc12)NC(=O)[C@H](CCCCNC(=N)N)NC(=O)[C@H](Cc1c[nH]c2ccccc12)NC(=O)[C@H](Cc1c[nH]c2ccccc12)NC(=O)[C@H](CCCCNC(=N)N)NC(=O)[C@@H](N)CCCCNC(=N)N)C(=O)N[C@@H](CCCCNC(=N)N)C(=O)N[C@@H](Cc1c[nH]c2ccccc12)C(N)=O` (H-[hArg][hArg]WW[hArg]WI[hArg]W-NH2), the MIC came to 2.5 µM (≈ 3.89 µg/mL) in the data set with Staphylococcus aureus, 2.5 µM (≈ 3.89 µg/mL) with Escherichia coli, 5 µM (≈ 7.78 µg/mL) against Bacillus subtilis and 5 µM (≈ 7.78 µg/mL) with Acinetobacter baumannii. The Stability entry in data set [1] was “Unstable”.

Regarding `N=C(N)NCCC[C@@H](N)C(=O)N[C@H](CCCNC(=N)N)C(=O)N[C@H](Cc1c[nH]c2ccccc12)C(=O)N[C@H](Cc1c[nH]c2ccccc12)C(=O)N[C@H](CCCCN)C(=O)N[C@H](Cc1c[nH]c2ccccc12)C(=O)N[C@H](Cc1c[nH]c2ccccc12)C(=O)N[C@H](CCCNC(=N)N)C(=O)N[C@H](CCCCN)C(N)=O`, the MIC in the data set with Staphylococcus aureus worked out at 5 µM (≈ 7.43 µg/mL); in the data set on Escherichia coli, 1.25 µM (≈ 1.86 µg/mL); in the data set with Bacillus subtilis, 20 µM (≈ 29.7 µg/mL). In addition, the Stability result in data set [1] is reported as “Stable”.

Consider `CC[C@@H](C)[C@@H](NC(=O)[C@@H](CCCNC(=N)N)NC(=O)[C@H](N)Cc1c[nH]c2ccccc12)C(=O)N[C@H](Cc1c[nH]c2ccccc12)C(=O)N[C@H](CCCCN)C(=O)N[C@H](Cc1c[nH]c2ccccc12)C(=O)N[C@H](Cc1c[nH]c2ccccc12)C(=O)N[C@H](CCCNC(=N)N)C(=O)N[C@H](CCCCN)C(N)=O`, for which the Stability entry in data set [1] is listed as “Stable”.
